These results are taken from ChEMBL document CHEMBL1124463, “Retinobenzoic acids. 3. Structure-activity relationships of retinoidal azobenzene-4-carboxylic acids and stilbene-4-carboxylic acids” (1989).

For experiment [1], the system named is HL-60. As to the kind of experiment: The ability to induce differentiation of HL-60 cells relative to that of retinoic acid. It counts as functional, Homo sapiens. The gist of the method: (§1)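 HL-60 cells from suspension culture in RPMI1640 with 5% FCS and antibiotics, 37 °C, 5% CO2. Compounds were dissolved in ethanol at 0.2 mM (stock), with final ethanol below 0.5%, and added to cells seeded at about 8 × 10^4 cells/mL for 4 days. Retinoic acid was run concurrently. Value is the ED50 ratio of retinoic acid to compound, with ED50 taken from NBT-reduction data.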

Experiment [2] has as its system HL-60. As to the kind of experiment: The ability to induce differentiation of human promyelocytic leukemia HL-60 cell line to mature granulocyte. It counts as functional. The following applies: read-out: ED50 (the source's name). The gist of the method: (§2)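 HL-60 cells in RPMI1640 with 5% FCS, ethanol stocks at 0.2 mM, final ethanol <0.5%, seeded at ~8 × 10^4 cells/mL and exposed 4 days across 5 orders of concentration. Cells were then incubated 20 min at 37 °C with an equal volume of PBS containing 0.2% NBT and 200 ng/mL TPA. Formazan-positive cells were counted (≥200 cells). ED50 from NBT data; ≥3 repeats.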

Experiment [3] has as its system HL-60. As to the kind of experiment: The ability to induce differentiation of human promyelocytic leukemia HL-60 cell line to mature granulocyte was determined in a NBT reduction assay; IA= Inactive. It counts as functional, cell-based. The gist of the method: as §2
Experiment [4] concerns HL-60. As to the kind of experiment: The ability to induce differentiation of human promyelocytic leukemia HL-60 cell line to mature granulocyte was determined in a NBT reduction assay; NA means inactive. The class given is functional, cell-based. The gist of the method:
as §2

The test system of experiment [5] is HL-60. The experiment can be described thus: Activity to differentiate HL-60 cells relative to that of retinoic acid. It counts as functional, Homo sapiens. The gist of the method: as §1
The test system of experiment [6] is HL-60. As to the kind of experiment: The ability to induce differentiation of human promyelocytic leukemia HL-60 cell line to mature granulocyte was determined in a NBT reduction assay; Maximum cellular response to compound is less than half of that of retinoic acid. The note with it: read-out: ED50 (the source's name). It counts as functional. The gist of the method: as §2

Experiment [7] concerns HL-60. The experiment can be described thus: The ability to induce differentiation of human promyelocytic leukemia HL-60 cell line to mature granulocyte was determined in a NBT reduction assay; IA= Inactive at >10e-6. It counts as functional, cell-based. The gist of the method: as §2

Calls of active or inactive are those of the source. No cut-off for these calls is given here.

Turning to `CC1(C)CCC(C)(C)c2cc(C3OC3c3ccc(C(=O)O)cc3)ccc21` (stereo unspecified), the Relative activity in the experiment with HL-60 [1] was determined as 22. Also, the EC50 in the experiment on HL-60 [2] was found to be 4.3 nM.
In turn, `CC1(C)CCC(C)(C)c2cc3oc(-c4ccc(C(=O)O)cc4)cc3cc21` returned a Relative activity with HL-60 [1] of 120. The EC50 with HL-60 [2] came out at 1.3 nM.
Taken in the same sequence, the figures for `CC(C)(C)c1cccc(/N=N/c2ccc(C(=O)O)cc2)c1` were 0.36 and 400 nM.
In the case of `CC1(C)CCC(C)(C)c2cc(/N=N/c3ccc(C(=O)O)cc3)ccc21`, in the experiment on HL-60 [1], the Relative activity is listed as 130.
Turning to `CC1(C)CCC(C)(C)c2cc(C(=O)C(=O)c3ccc(C(=O)O)cc3)ccc21`, in the experiment with HL-60 [1], the Relative activity worked out at 3.9. In addition, in the experiment with HL-60 [2], the EC50 worked out at 140 nM.
`CC1(C)CCC(C)(C)c2cc(/C=C/c3ccc(C(=O)O)cc3)ccc21` showed a Relative activity with HL-60 [1] of 260. The EC50 with HL-60 [2] came to 0.5 nM.
Taken in the same sequence, the figures for `CC1(C)CCC(C)(C)c2cc(/C(=C/c3ccc(C(=O)O)cc3)C(F)(F)F)ccc21` were 5.7 and 31 nM.
For the compound `CC1(C)CCC(C)(C)c2cc3c(cc21)CC/C3=C\c1ccc(C(=O)O)cc1`, in the experiment on HL-60 [1], the Relative activity turned out to be 570. In addition, in the experiment with HL-60 [2], the EC50 was found to be 0.2 nM.
Consider `C/C(=C\c1ccc(C(=O)O)cc1)c1ccc(C)c(C)c1`, for which the ED50 entry in the experiment on HL-60 [3] was “inactive”.
For the compound `CC(C)c1ccccc1/N=N/c1ccc(C(=O)O)cc1`, in the experiment on HL-60 [3], the ED50 result is “inactive”.
Regarding `O=C(O)c1ccc(/C=C/c2ccccc2)cc1`, in the experiment with HL-60 [4], the ED50 result was “inactive”.
Compound `CC(C)c1ccc(/N=N/c2ccc(C(=O)O)cc2)cc1` returned a Relative activity in the experiment on HL-60 [1] of under 0.1. The EC50 in the experiment on HL-60 [2] is over 10000 nM.
In the experiment with HL-60 [1], `CC(C)c1cccc(/N=N/c2ccc(C(=O)O)cc2)c1` gave a Relative activity of 0.29. The EC50 in the experiment on HL-60 [2] came to 380 nM.
Consider `Cc1cccc(/N=N/c2ccc(C(=O)O)cc2)c1`, for which the ED50 entry in the experiment with HL-60 [3] is “inactive”.
In the experiment on HL-60 [1], `CC1(C)CCC(C)(C)c2cc(/N=[N+](\[O-])c3ccc(C(=O)O)cc3)ccc21` had a Relative activity of 1960. Moreover, the EC50 with HL-60 [2] turned out to be 0.25 nM.
`CC(C)c1cc(/N=N/c2ccc(C(=O)O)cc2)cc(C(C)C)c1` yielded a Relative activity with HL-60 [1] of 0.22. The EC50 in the experiment on HL-60 [2] is 410 nM.
With `C/C(=C\c1ccc(C(=O)O)cc1)c1ccc(C(C)C)c(C(C)C)c1`, in the experiment on HL-60 [5], the Relative activity is recorded as 15. The EC50 in the experiment with HL-60 [2] was found to be 13 nM.
Regarding `CC1(C)CCC(C)(C)c2cc3c(cc21)C=C(c1ccc(C(=O)O)cc1)C3`, in the experiment with HL-60 [6], the EC50 came out at 6.6 nM.
For `CCc1ccc(C2(C)OC2c2ccc(C(=O)O)cc2)cc1CC` (stereo unspecified), the ED50 result with HL-60 [3] was “inactive”.
For `CC1=C(/C=C/C(C)=C/C=C/C(C)=C/C(=O)O)C(C)(C)CCC1` [TRETINOIN], the Relative activity with HL-60 [1] worked out at 100. Moreover, the EC50 in the experiment on HL-60 [2] stood at 2.4 nM.
Consider `O=C(O)c1ccc(/N=N/c2ccccc2)cc1`, for which the ED50 entry in the experiment on HL-60 [3] is “inactive”.
For the compound `CC(C)(C)c1cccc(C2OC2c2ccc(C(=O)O)cc2)c1` (stereo unspecified), the Relative activity with HL-60 [1] was under 0.01. In addition, the EC50 with HL-60 [2] was over 1000 nM.
On to `CC(C)c1ccc(C(C)C)c(/N=N/c2ccc(C(=O)O)cc2)c1`, for which the ED50 result in the experiment on HL-60 [3] was “inactive”.
For `CC1(C)CCSc2ccc(/N=N/c3ccc(C(=O)O)cc3)cc21`, the Relative activity with HL-60 [1] is recorded as 2.1. For the same compound, the EC50 in the experiment with HL-60 [2] turned out to be 210 nM.
Compound `CC(C)c1ccc(/N=N/c2ccc(C(=O)O)cc2)c(C(C)C)c1` displayed a Relative activity in the experiment on HL-60 [1] of under 0.1. The EC50 in the experiment on HL-60 [2] is over 10000 nM.
Taken in the same sequence, the figures for `CC1(C)CCOc2ccc(/N=N/c3ccc(C(=O)O)cc3)cc21` were 3.5 and 130 nM.
Taken in the same sequence, the figures for `CC(C)(C)c1ccc(C2OC2c2ccc(C(=O)O)cc2)cc1` (stereo unspecified) were under 0.01 and over 1000 nM.
Taken in the same sequence, the figures for `O=C(O)c1ccc(/N=N/c2cccc(C3CCCCC3)c2)cc1` were 0.68 and 130 nM.
Compound `CC1(C)CCC(C)(C)c2cc(CCc3ccc(C(=O)O)cc3)ccc21` showed a Relative activity in the experiment on HL-60 [1] of 2.7. Besides, the EC50 with HL-60 [2] is 130 nM.
Taken in the same sequence, the figures for `O=C(O)c1ccc(/N=N/c2cccc(-c3ccccc3)c2)cc1` were under 0.1 and over 10000 nM.
As to `CCc1ccc(/C(C)=C/c2ccc(C(=O)O)cc2)cc1CC`, the Relative activity in the experiment on HL-60 [1] is listed as 2.2. The EC50 in the experiment with HL-60 [2] came out at 87 nM.
`CCc1ccc(/N=N/c2ccc(C(=O)O)cc2)cc1CC`: in the experiment with HL-60 [1], the Relative activity was 0.53. For the same compound, in the experiment on HL-60 [2], the EC50 was determined as 220 nM.
In the case of `C/C(=C\c1ccc(C(=O)O)cc1)c1ccc(C(C)(C)C)cc1`, in the experiment with HL-60 [3], the ED50 entry is “inactive”.
As for `CC(C)(C)c1ccc(/C=C/c2ccc(C(=O)O)cc2)cc1`, the ED50 result in the experiment on HL-60 [3] was “inactive”.
For `CCc1cccc(/N=N/c2ccc(C(=O)O)cc2)c1`, the Relative activity with HL-60 [1] is under 0.1. In addition, the ED50 result in the experiment with HL-60 [7] was “inactive”.
Compound `CC(C)c1ccc(/N=N/c2ccc(C(=O)O)cc2)cc1C(C)C` registered a Relative activity with HL-60 [1] of 39. In the experiment with HL-60 [2], the EC50 is 2.3 nM.
Consider `CC1(C)CCC(C)(C)c2cc(C3(C)OC3c3ccc(C(=O)O)cc3)ccc21` (stereo unspecified), for which the Relative activity in the experiment with HL-60 [1] stood at 0.65. Moreover, in the experiment with HL-60 [2], the EC50 was 130 nM.
Compound `CC(C)(C)c1cccc(/C=C/c2ccc(C(=O)O)cc2)c1` came in with a Relative activity in the experiment on HL-60 [1] of 13.
For the compound `C/C(=C\c1ccc(C(=O)O)cc1)c1ccc2c(c1)C(C)(C)CCC2(C)C`, the Relative activity in the experiment on HL-60 [1] amounted to 90. In addition, the EC50 in the experiment on HL-60 [2] worked out at 2.5 nM.
